# In ChEMBL document CHEMBL2157924, “Cyclobutane derivatives as novel nonpeptidic small molecule agonists of glucagon-like peptide-1 receptor” (J Med Chem, 2012):
# Columns and labels:
# [1] = target: T1, Glucagon-like peptide 1 receptor (Rattus norvegicus, UniProt P32301); test: Agonist activity at rat GLP1R expressed in HEK293 cells assessed as stimulation of cAMP levels incubated for 6 hrs by multiple response element/cAMP response element (MRE/CRE)-driven reporter gene assay; format: functional, cell-based
# T1 sequence (P32301 whole entry): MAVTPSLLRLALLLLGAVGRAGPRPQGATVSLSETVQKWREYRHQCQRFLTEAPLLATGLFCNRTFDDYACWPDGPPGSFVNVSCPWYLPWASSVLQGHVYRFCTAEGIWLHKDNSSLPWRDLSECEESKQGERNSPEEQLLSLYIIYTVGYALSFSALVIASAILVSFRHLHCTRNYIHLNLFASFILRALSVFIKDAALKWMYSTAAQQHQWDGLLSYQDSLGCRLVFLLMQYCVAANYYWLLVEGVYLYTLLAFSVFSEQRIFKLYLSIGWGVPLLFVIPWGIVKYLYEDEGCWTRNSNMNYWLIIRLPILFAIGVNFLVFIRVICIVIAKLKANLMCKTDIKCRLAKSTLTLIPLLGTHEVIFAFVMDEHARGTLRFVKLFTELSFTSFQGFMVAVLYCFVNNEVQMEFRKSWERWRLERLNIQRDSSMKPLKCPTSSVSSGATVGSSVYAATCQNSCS
# How it was run: (§1)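 Stable HEK293 line co-expressing rat GLP-1R (pCMV-Tag2B) and a luciferase reporter with 3× MRE plus 1× CRE, seeded at 40000 cells/well and cultured overnight. Compounds in DMSO or GLP-1(7−37) were added for 6 h, then cells were lysed and luciferase read (Steady-Glo). The 10 nM GLP-1 maximum was taken as 100%. Mean ± SEM of two independent experiments; some values come from a single run.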
# [2] = target: T2, Glucagon-like peptide 1 receptor (Rattus norvegicus) (UniProt P32301); test: Agonist activity at rat GLP1R expressed in HEK293 cells assessed as stimulation of cAMP levels incubated for 6 hrs by multiple response element/cAMP response element (MRE/CRE)-driven reporter gene assay relative to 10 nM GLP1; format: functional, cell-based; how it was run: as §1
# T2 sequence (whole entry): T1 sequence (P32301 whole entry)
# [3] = target: T2, Glucagon-like peptide 1 receptor (Rattus norvegicus); test: Inhibition of [125I]GLP1 (7-36) amide binding to rat GLP1R expressed in HEK293 cells relative to untreated control; format: cell-based; set-up: concentration or dose not given beside the values; conditions: concentration not given here
# How it was run: (§2)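 Membranes (17 μg protein) from HEK293 cells stably expressing rat GLP-1R were preincubated 5 h at 4 °C with FlashBlue beads (150 μg). Then 40 pM [125I]GLP-1(7−36) amide or [125I]Exendin(9−39) was added with aprotinin 2 μg/mL, leupeptin 100 μM and test compound at varied concentrations. Incubated overnight at 4 °C, then bound radioactivity counted. Mean ± SEM of two independent experiments.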
# [4] = target: T2, Glucagon-like peptide 1 receptor (Rattus norvegicus); test: Inhibition of [125I]Exendin (9-39) binding to rat GLP1R expressed in HEK293 cells; format: cell-based; set-up: concentration or dose not given beside the values; conditions: concentration not given here; how it was run: as §2
# [5] = target: T1, Glucagon-like peptide 1 receptor; test: Inhibition of [125I]GLP1 (7-36) amide binding to rat GLP1R expressed in HEK293 cells; format: cell-based; how it was run: as §2
SMILES,EC50 [1],Efficacy [2],inhibition [3],inhibition [4],IC50 [5]
COc1cc([C@H]2[C@](NC(=O)c3ccc(NC(=O)OC(C)(C)C)cc3)(C(=O)O)[C@@H](c3ccc(NC(C)=O)c(OC)c3)[C@]2(NC(=O)c2ccc(NC(=O)OC(C)(C)C)cc2)C(=O)O)ccc1NC(C)=O,> 20 µM,< 15%,32.5%,9.4%,
COc1cc([C@H]2[C@](NC(=O)c3ccc(NC(=O)C(C)NC(=O)OC(C)(C)C)cc3)(C(=O)O)[C@@H](c3ccc(OC(=O)c4cccs4)c(OC)c3)[C@]2(NC(=O)c2ccc(NC(=O)C(C)NC(=O)OC(C)(C)C)cc2)C(=O)O)ccc1OC(=O)c1cccs1 (stereo partly specified),,49%,77.3%,69.7%,0.9 µM
COc1cc([C@H]2[C@](NC(=O)c3ccc(NC(=O)OC(C)(C)C)cc3)(C(=O)O)[C@@H](c3ccc(OC(=O)c4cccs4)c(OC)c3)[C@]2(NC(=O)c2ccc(NC(=O)OC(C)(C)C)cc2)C(=O)O)ccc1OC(=O)c1cccs1 (stereo in doubt),,121%,89.8%,70.5%,
COc1cc([C@H]2[C@](NC(=O)c3ccc(NC(=O)OC(C)(C)C)cc3)(C(=O)O)[C@H](c3ccc(OC(=O)c4cccs4)c(OC)c3)[C@@]2(NC(=O)c2ccc(NC(=O)OC(C)(C)C)cc2)C(=O)O)ccc1OC(=O)c1cccs1,,16.5%,42%,56.3%,4.3 µM
COc1cc([C@H]2[C@](NC(=O)c3ccc(NC(=O)OC(C)(C)C)cc3)(C(=O)O)[C@@H](c3ccc(OC(=O)c4ccco4)c(OC)c3)[C@]2(NC(=O)c2ccc(NC(=O)OC(C)(C)C)cc2)C(=O)O)ccc1OC(=O)c1ccco1,> 20 µM,< 15%,27.6%,8.3%,
COc1cc([C@H]2[C@](NC(=O)c3ccc(NC(=O)OC(C)(C)C)cc3)(C(=O)O)[C@H](c3ccc(OC(=O)c4cccs4)c(OC)c3)[C@]2(NC(=O)c2ccc(NC(=O)OC(C)(C)C)cc2)C(=O)O)ccc1OC(=O)c1cccs1,,68.2%,73.4%,,1.3 µM
COc1cc([C@H]2[C@](NC(=O)c3ccc(NC(=O)OC(C)(C)C)cc3)(C(=O)O)[C@@H](c3ccc(OC(C)=O)c(OC)c3)[C@]2(NC(=O)c2ccc(NC(=O)OC(C)(C)C)cc2)C(=O)O)ccc1OC(C)=O,8.31 µM,43.6%,43.6%,< 15%,
COc1cc([C@H]2[C@](NC(=O)c3ccc(NC(=O)Cc4ccccc4)cc3)(C(=O)O)[C@@H](c3ccc(OC(=O)c4cccs4)c(OC)c3)[C@]2(NC(=O)c2ccc(NC(=O)Cc3ccccc3)cc2)C(=O)O)ccc1OC(=O)c1cccs1,,32%,45.7%,33.4%,3.2 µM
CCCC(=O)Nc1ccc(C(=O)N[C@]2(C(=O)O)[C@H](c3ccc(OC(=O)c4cccs4)c(OC)c3)[C@@](NC(=O)c3ccc(NC(=O)CCC)cc3)(C(=O)O)[C@@H]2c2ccc(OC(=O)c3cccs3)c(OC)c2)cc1,,50%,52.4%,48.2%,3.4 µM
CC(C)(C)OC(=O)Nc1ccc(C(=O)N[C@]2(C(=O)O)[C@H](c3ccc(OC(=O)c4ccccc4)cc3)[C@@](NC(=O)c3ccc(NC(=O)OC(C)(C)C)cc3)(C(=O)O)[C@@H]2c2ccc(OC(=O)c3ccccc3)cc2)cc1,,21.6%,13.5%,6.3%,
COc1cc([C@H]2[C@](NC(=O)c3ccc(NC(=O)OC(C)(C)C)cc3)(C(=O)O)[C@@H](c3ccc(OCc4ccccc4)c(OC)c3)[C@]2(NC(=O)c2ccc(NC(=O)OC(C)(C)C)cc2)C(=O)O)ccc1OCc1ccccc1,> 20 µM,< 15%,10%,14.3%,
COc1cc([C@H]2[C@](NC(=O)c3ccc(NC(=O)C(C)N)cc3)(C(=O)O)[C@@H](c3ccc(OC(=O)c4cccs4)c(OC)c3)[C@]2(NC(=O)c2ccc(NC(=O)C(C)N)cc2)C(=O)O)ccc1OC(=O)c1cccs1 (stereo partly specified),,48%,35.2%,27.9%,16.2 µM
COc1cc([C@H]2[C@](NC(=O)c3ccc(NC(=O)C(C)C)cc3)(C(=O)O)[C@@H](c3ccc(OC(C)=O)c(OC)c3)[C@]2(NC(=O)c2ccc(NC(=O)C(C)C)cc2)C(=O)O)ccc1OC(C)=O,,30%,34.1%,35.2%,
COc1cc([C@H]2[C@](NC(=O)c3ccc(NC(=O)COCc4ccccc4)cc3)(C(=O)O)[C@@H](c3ccc(OC(=O)c4cccs4)c(OC)c3)[C@]2(NC(=O)c2ccc(NC(=O)COCc3ccccc3)cc2)C(=O)O)ccc1OC(=O)c1cccs1,,12%,57.5%,45.9%,1.9 µM
COc1cc([C@H]2[C@](NC(=O)c3ccc(NC(=O)C45CC6CC(CC(C6)C4)C5)cc3)(C(=O)O)[C@@H](c3ccc(OC(=O)c4cccs4)c(OC)c3)[C@]2(NC(=O)c2ccc(NC(=O)C34CC5CC(CC(C5)C3)C4)cc2)C(=O)O)ccc1OC(=O)c1cccs1,,6%,50.7%,46.8%,8 µM
CC(C)(C)OC(=O)Nc1ccc(C(=O)N[C@]2(C(=O)O)[C@H](c3ccc(OC(=O)c4cccs4)cc3)[C@@](NC(=O)c3ccc(NC(=O)OC(C)(C)C)cc3)(C(=O)O)[C@@H]2c2ccc(OC(=O)c3cccs3)cc2)cc1,,63.7%,63.7%,< 15%,
CC(C)(C)OC(=O)Nc1ccc(C(=O)N[C@]2(C(=O)O)[C@H](c3ccc(OCc4ccccc4)cc3)[C@@](NC(=O)c3ccc(NC(=O)OC(C)(C)C)cc3)(C(=O)O)[C@@H]2c2ccc(OCc3ccccc3)cc2)cc1,,24.8%,21.2%,9.6%,
COc1cc([C@H]2[C@](NC(=O)c3ccc(NC(=O)Nc4cccc(F)c4)cc3)(C(=O)O)[C@@H](c3ccc(OC(=O)c4cccs4)c(OC)c3)[C@]2(NC(=O)c2ccc(NC(=O)Nc3cccc(F)c3)cc2)C(=O)O)ccc1OC(=O)c1cccs1,2.71 µM,7.7%,3.2%,4.7%,
COc1cc([C@H]2[C@](NC(=O)c3ccc(NC(=O)CO)cc3)(C(=O)O)[C@@H](c3ccc(OC(=O)c4cccs4)c(OC)c3)[C@]2(NC(=O)c2ccc(NC(=O)CO)cc2)C(=O)O)ccc1OC(=O)c1cccs1,,38%,59.3%,52.7%,8.1 µM
COc1cc([C@H]2[C@](NC(=O)c3ccc(NC(=O)OC(C)(C)C)cc3)(C(=O)O)[C@@H](c3ccc(OC(=O)Cc4ccccc4)c(OC)c3)[C@]2(NC(=O)c2ccc(NC(=O)OC(C)(C)C)cc2)C(=O)O)ccc1OC(=O)Cc1ccccc1,,26%,17.5%,4.8%,
CC(=O)Nc1ccc([C@H]2[C@](NC(=O)c3ccc(NC(=O)OC(C)(C)C)cc3)(C(=O)O)[C@@H](c3ccc(NC(C)=O)cc3)[C@]2(NC(=O)c2ccc(NC(=O)OC(C)(C)C)cc2)C(=O)O)cc1,> 20 µM,< 15%,12.1%,2.8%,
COc1cc([C@H]2[C@](NC(=O)c3ccc(NC(=O)C4CCCCC4)cc3)(C(=O)O)[C@@H](c3ccc(OC(=O)c4cccs4)c(OC)c3)[C@]2(NC(=O)c2ccc(NC(=O)C3CCCCC3)cc2)C(=O)O)ccc1OC(=O)c1cccs1,,25%,58.9%,54.8%,1 µM
